In ChEMBL document CHEMBL2040753, “Development of potent and selective inhibitors of aldo-keto reductase 1C3 (type 5 17β-hydroxysteroid dehydrogenase) based on N-phenyl-aminobenzoates and their structure-activity relationships” (J Med Chem, 2012) one finds IC50 data, which are given here for 57 compounds.

The target in test [1] is T1, Aldo-keto reductase family 1 member C2 (Homo sapiens, UniProt P52895).
T1 sequence (P52895 whole entry): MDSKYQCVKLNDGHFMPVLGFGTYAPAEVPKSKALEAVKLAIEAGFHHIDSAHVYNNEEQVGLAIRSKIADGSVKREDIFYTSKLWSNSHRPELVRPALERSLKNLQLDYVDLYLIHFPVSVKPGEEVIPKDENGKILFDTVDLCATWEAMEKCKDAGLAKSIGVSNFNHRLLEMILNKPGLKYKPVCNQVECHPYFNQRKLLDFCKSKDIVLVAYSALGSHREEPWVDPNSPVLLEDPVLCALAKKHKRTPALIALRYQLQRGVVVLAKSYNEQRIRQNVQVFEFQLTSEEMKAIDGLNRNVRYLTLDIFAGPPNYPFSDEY
Briefly: Inhibition of recombinant AKR1C2 assessed as NADP+ dependent oxidation of S-tetralol by fluorescence assay. The essentials:
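Homogeneous recombinant enzyme; continuous oxidation of S-tetralol (at each isoform's KM) with 200 μM NADP+ in 100 mM phosphate pH 7.0, 4% DMSO, 37 °C. Initial velocities compared with solvent control; quadruplicate points over a range of inhibitor concentrations; IC50 from curve fit.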

Test [2] addresses T2, Aldo-keto reductase family 1 member C3 (Homo sapiens, UniProt P42330).
T2 sequence (P42330 whole entry): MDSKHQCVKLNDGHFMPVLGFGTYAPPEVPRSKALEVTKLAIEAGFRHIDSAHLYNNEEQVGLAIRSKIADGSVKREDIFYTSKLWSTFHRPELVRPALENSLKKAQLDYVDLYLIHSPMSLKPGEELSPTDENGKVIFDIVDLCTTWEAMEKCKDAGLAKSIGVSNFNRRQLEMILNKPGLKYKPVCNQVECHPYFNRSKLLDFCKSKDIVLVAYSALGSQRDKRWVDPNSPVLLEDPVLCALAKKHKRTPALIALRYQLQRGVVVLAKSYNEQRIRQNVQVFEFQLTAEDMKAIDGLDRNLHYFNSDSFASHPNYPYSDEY
Put plainly: Inhibition of recombinant AKR1C3 assessed as NADP+ dependent oxidation of S-tetralol by fluorescence assay.

For `CC(=O)c1ccc(Nc2cc(C(F)(F)F)cc(C(F)(F)F)c2)c(C(=O)O)c1`, the IC50 was 16000 nM in test [1] and 1760 nM in test [2].

Consider `CC(=O)c1ccc(Nc2ccc(C(F)(F)F)cc2)c(C(=O)O)c1`, for which the IC50 in test [1] is 2730 nM; in test [2], 140 nM.

Take `CC(=O)c1ccc(Nc2ccc(C)cc2)c(C(=O)O)c1`: the IC50 is 8230 nM in test [1] and 1650 nM in test [2].

With `CC(=O)c1ccc(Nc2cc(C)cc(C)c2)c(C(=O)O)c1`, the values for the IC50 in test [1] and in test [2] were 10600 nM and 1820 nM, respectively.

`COc1ccccc1Nc1ccc(C(C)=O)cc1C(=O)O`: the IC50 in test [1] is 8970 nM; in test [2] it was 3060 nM.

Turning to `CC(C)(C)c1ccc(Nc2ccc(C(=O)O)cc2)cc1`, the values for the 50% inhibitory concentration (IC50) in test [1] and in test [2] were 10300 nM and 930 nM, respectively.

On to `CC(=O)c1cccc(Nc2ccccc2C(=O)O)c1`, for which the IC50 turned out to be 1550 nM in test [1] and 140 nM in test [2].

Take `O=C(O)c1cccc(Nc2cc(C(F)(F)F)cc(C(F)(F)F)c2)c1`: the half-inhibitory concentration (IC50) was 19200 nM in test [1] and 250 nM in test [2].

As for `O=C(O)c1cccc(Nc2ccccc2C(F)(F)F)c1`, the IC50 in test [1] was determined as 15100 nM; in test [2] it was 560 nM.

Take `COc1ccc(Nc2ccc(C(C)=O)cc2C(=O)O)cc1`: the IC50 turned out to be 910 nM in test [1] and 610 nM in test [2].

With `CC(=O)c1ccc(Nc2ccc(C(=O)O)cc2)cc1`, the figures for the IC50 in test [1] and in test [2] were 24500 nM and 2500 nM, respectively.

With `COc1ccc(C(=O)O)c(Nc2ccc([N+](=O)[O-])cc2)c1`, the IC50 in test [1] amounted to 190 nM; in test [2], 500 nM.

As to `CC(=O)c1ccc(Nc2ccccc2C(=O)O)cc1`, the figures for the IC50 in test [1] and in test [2] were 400 nM and 130 nM, respectively.

With `COc1ccccc1Nc1ccccc1C(=O)O`, the figures for the IC50 in test [1] and in test [2] were 1280 nM and 2220 nM, respectively.

In the case of `COc1ccc(Nc2ccc(C(=O)O)cc2)c([N+](=O)[O-])c1`, the half-maximal inhibitory concentration (IC50) came out at 59200 nM in test [1] and 2060 nM in test [2].

For the compound `O=C(O)c1ccc(Nc2ccc(C(=O)O)cc2)cc1`, the IC50 worked out at 6300 nM in test [1] and 2370 nM in test [2].

`COc1ccc(C(=O)O)c(Nc2cccc(C(F)(F)F)c2)c1`: the results for the IC50 in test [1] and in test [2] were 220 nM and 60 nM, respectively.

With `COc1cc(Nc2ccccc2C(=O)O)cc(OC)c1`, the 50% inhibitory concentration (IC50) is 3400 nM in test [1] and 890 nM in test [2].

For the compound `O=C(O)c1cccc(Nc2cc(C(=O)O)cc(C(=O)O)c2)c1`, the IC50 in test [1] is more than 100000 nM; in test [2], more than 30000 nM.

As for `COc1cc(Nc2ccc(C(=O)O)cc2)cc(OC)c1`, the results for the IC50 in test [1] and in test [2] were 69900 nM and 2530 nM, respectively.

On to `COc1cccc(Nc2cc(OC)ccc2C(=O)O)c1`, for which the IC50 in test [1] was 1470 nM; in test [2] it was 570 nM.

`CC(=O)c1ccc(Nc2ccccc2)c(C(=O)O)c1`: the IC50 in test [1] amounted to 3810 nM; in test [2], 2530 nM.

On to `CC(=O)c1ccc(Nc2ccc([N+](=O)[O-])cc2)c(C(=O)O)c1`, for which the IC50 in test [1] was determined as 1330 nM; in test [2] it was 1170 nM.

`COc1ccc(C(=O)O)c(Nc2ccc(C)cc2)c1`: the concentration for half-maximal inhibition (IC50) in test [1] was determined as 1110 nM; in test [2] it was 800 nM.

In the case of `O=C(O)c1ccc(Nc2ccc(Br)cc2)cc1`, the IC50 is more than 30000 nM in test [1] and 1180 nM in test [2].

Turning to `COc1cc(Nc2cccc(C(=O)O)c2)cc(OC)c1`, the IC50 in test [1] turned out to be 56200 nM; in test [2], 360 nM.

Consider `O=C(O)c1cccc(Nc2cccc(C(F)(F)F)c2)c1`, for which the IC50 was found to be 16000 nM in test [1] and 320 nM in test [2].

Take `COc1ccc(C(=O)O)c(Nc2ccc(C(C)=O)cc2)c1`: the IC50 came to 270 nM in test [1] and 500 nM in test [2].

`O=C(O)c1ccccc1Nc1cccc(Cl)c1`: the IC50 in test [1] and in test [2] was 150 nM each time.

On to `COc1ccc(Nc2ccc(C(C)=O)cc2C(=O)O)c([N+](=O)[O-])c1`, for which the IC50 stood at 3930 nM in test [1] and 260 nM in test [2].

Consider `Cc1cc(C)cc(Nc2cccc(C(=O)O)c2)c1`, for which the IC50 in test [1] was 44600 nM; in test [2], 1080 nM.

`CC(=O)c1cccc(Nc2cccc(C(=O)O)c2)c1`: the IC50 came out at 36600 nM in test [1] and 560 nM in test [2].

`COc1ccc(Nc2ccc(C(=O)O)cc2)cc1`: the values for the IC50 in test [1] and in test [2] were 22900 nM and 2210 nM, respectively.

On to `CC(=O)c1ccc(Nc2ccc(C(C)(C)C)cc2)c(C(=O)O)c1`, for which the IC50 came to 7050 nM in test [1] and 280 nM in test [2].

For the compound `COc1ccc(Nc2ccccc2C(=O)O)c([N+](=O)[O-])c1`, the IC50 is 920 nM in test [1] and 30 nM in test [2].

Take `CC(=O)c1ccc(Nc2ccccc2C(F)(F)F)c(C(=O)O)c1`: the figures for the IC50 in test [1] and in test [2] were 2070 nM and 1350 nM, respectively.

As for `COc1ccccc1Nc1cccc(C(=O)O)c1`, the concentration for half-maximal inhibition (IC50) in test [1] amounted to 26600 nM; in test [2] it was 1650 nM.

For the compound `COc1cccc(Nc2cccc(C(=O)O)c2)c1`, the IC50 came to 15200 nM in test [1] and 1190 nM in test [2].

`COc1ccc(C(=O)O)c(Nc2ccc(C(C)(C)C)cc2)c1`: the values for the IC50 in test [1] and in test [2] were 700 nM and 80 nM, respectively.

`COc1cc(Nc2cc(OC)ccc2C(=O)O)cc(OC)c1`: the figures for the IC50 in test [1] and in test [2] were 6780 nM and 2220 nM, respectively.

Take `Cc1cc(C)cc(Nc2ccccc2C(=O)O)c1`: the IC50 in test [1] turned out to be 2360 nM; in test [2], 1090 nM.

Consider `O=C(O)c1ccccc1Nc1ccc([N+](=O)[O-])cc1`, for which the IC50 in test [1] was determined as 280 nM; in test [2] it was 160 nM.

As for `COc1ccc(C(=O)O)c(Nc2ccc(Br)cc2)c1`, the IC50 was 540 nM in test [1] and 150 nM in test [2].

In the case of `CC(C)(C)c1ccc(Nc2ccccc2C(=O)O)cc1`, the IC50 in test [1] came out at 1070 nM; in test [2] it was 40 nM.

Turning to `O=C(O)c1cccc(Nc2cccc(Cl)c2)c1`, the IC50 in test [1] stood at 7170 nM; in test [2] it was 460 nM.

In the case of `COc1ccc(C(=O)O)c(Nc2cccc(C(=O)O)c2)c1`, the figures for the IC50 in test [1] and in test [2] were 8380 nM and 1450 nM, respectively.

Consider `Cc1cccc(Nc2ccccc2C(=O)O)c1`, for which the 50% inhibitory concentration (IC50) in test [1] amounted to 380 nM; in test [2], 240 nM.

Regarding `O=C(O)c1ccc(Nc2ccc([N+](=O)[O-])cc2)cc1`, the IC50 was found to be 11100 nM in test [1] and 1320 nM in test [2].

`O=C(O)c1cccc(Nc2cccc(C(=O)O)c2)c1`: the IC50 is more than 100000 nM in test [1] and 3570 nM in test [2].

For `COc1ccc(C(=O)O)c(Nc2cccc(C)c2)c1`, the IC50 in test [1] was 870 nM; in test [2], 640 nM.

Consider `CC(=O)c1ccc(Nc2cccc(C(F)(F)F)c2)c(C(=O)O)c1`, for which the IC50 is 2670 nM in test [1] and 730 nM in test [2].

Take `COc1cc(Nc2ccc(C(C)=O)cc2C(=O)O)cc(OC)c1`: the 50% inhibitory concentration (IC50) came out at 26800 nM in test [1] and 900 nM in test [2].

With `Cc1cccc(C)c1Nc1cccc(C(=O)O)c1`, the values for the IC50 in test [1] and in test [2] were 10300 nM and 2910 nM, respectively.

For `CC(=O)c1ccc(Nc2cc(C(=O)O)cc(C(=O)O)c2)c(C(=O)O)c1`, the 50% inhibitory concentration (IC50) in test [1] was 31600 nM; in test [2], 610 nM.

As for `COc1ccc(C(=O)O)c(Nc2cc(C)cc(C)c2)c1`, the IC50 is 3240 nM in test [1] and 1730 nM in test [2].

Take `CC(=O)c1ccc(Nc2ccccc2C(C)=O)c(C(=O)O)c1`: the IC50 in test [1] was 12700 nM; in test [2], 4440 nM.

As for `CC(=O)c1ccc(Nc2ccc(Br)cc2)c(C(=O)O)c1`, the IC50 in test [1] was 490 nM; in test [2] it was 250 nM.
